Source: PubChem
The sample as a whole holds a higher share of hits than the screen did.
UPR XBP1 act = activators of adaptive XBP1 UPR arm, primary screen, cell-based, CHO-XBP1 luciferase reporter, luminescence, uHTS. activation, % at 20 µM. IRE1-XBP1 UPR activation; percent of tunicamycin response, DMSO as zero. AID 463104, 2010. hit rate 0.33% among 330,000;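 active = versus positive control, 20 µM dose yields 30% or more activation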
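Material: IRE1-XBP1 luciferase reporter CHO line / Quantity: one thousand reporter cells per well / Buffer or medium: F12 with 10% serum / Compound: 20 µM single concentration, DMSO 1% / Times: 6 h treatment, 37 °C / Detection: Steady-Glo luciferase glow luminescence, 10 min after reagent addition / Benchmarks: tunicamycin high, DMSO low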
CHOP inh = inhibitors of CHOP promoter induction, primary screen, cell-based, unfolded protein response, luciferase reporter. CHO-K1 CHOP-promoter luciferase, tunicamycin-induced, 15-18 h. inhibition, % at 10 µM. hit rate 3.8% among 220,000;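 active = compounds that reduced the stress-induced luciferase reporter signal by more than about 70% of percent inhibition, limit read from the data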
697 NFkB inh = inhibitors of PMA/ionomycin-induced NF-kB reporter, 697 cells, primary screen, B-cell NF-kB inhibitor project, cell-based, luminescence, uHTS. hit rate 0.33% among 330,000. inhibition, % at 4 µM. 697 B-cell NF-kB luciferase reporter, 16 h. AID 435022, 2010; in the data active = inhibition above about 35%
CHOP UPR activ = activators of apoptotic CHOP UPR arm, primary screen, cell-based, CHO-CHOP luciferase reporter, luminescence, uHTS | UPR activation; percent of tunicamycin response over DMSO baseline | activation, % at 10 µM | hit rate 0.34% among 330,000 | AID 449763, 2010;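 active = at 10 µM dose, activation of 40% or more, normalized to positive control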
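Test system: CHO CHOP reporter cells. Input: 500 CHO-CHOP cells per well. Medium: F12 with 10% FBS. Technique: luciferase luminescence. Measure: percent activation relative to tunicamycin control. Dosing: 10 µM compound, 0.5% DMSO. Timing: 16-18 h cell attachment, then 6 h compound exposure, 37 °C.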
Jurkat NFkB inh = inhibitors of induced NF-kB luciferase reporter, primary screen, TCR NF-kB activation inhibitor project, cell-based, luminescence, uHTS | Jurkat, PMA/ionomycin-induced NF-kB luciferase reporter | AID 435003, 2010 | hit rate 0.53% among 330,000 | inhibition, % at 4 µM; in the data active = inhibition above about 50%
XBP1 UPR conf = IRE1-XBP1 UPR arm activators, confirmation, cell-based, CHO-XBP1 luciferase reporter, luminescence, single concentration; activation, % at 20 µM; hit rate 63% among 1,000; shares compounds with UPR XBP1 act;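 active = reporter signal at least 30% of the positive control's activation in two or more of four replicate wells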
Each line names hits and unclear results; the compound was inactive in the other large screens (follow-up assays come after a bar, where shown).

O=C(Nc1ccc(SC(F)F)cc1)c1cc(-c2ccncc2)nc2ccccc12	UPR XBP1 act 64 (no result: CHOP inh) | XBP1 UPR conf 48
CCOc1ccc(C2c3c(oc4ccccc4c3=O)C(=O)N2CCCN2CCOCC2)cc1 (centres undefined)	none
Cc1ccsc1/C=N/NC(=O)c1ccc(-n2cccc2)cc1	none
COc1cc(NS(=O)(=O)c2c(C)oc3c(F)c(F)c(F)c(F)c23)cc(OC)c1OC	none (no result: CHOP inh)
CC1(C)C[C@H](O)[C@]2(CO)[C@H](O)C[C@]3(C)C(=CCC4[C@@]5(C)CC[C@H](O)C(C)(C)C5CC[C@]43C)[C@@H]2C1 (some centres undefined)	UPR XBP1 act 146 (no result: CHOP inh) | XBP1 UPR conf 73
CCOc1cccc2sc(N(CCCN(C)C)C(=O)c3ccc(S(=O)(=O)N(CC)Cc4ccccc4)cc3)nc12	UPR XBP1 act 43 (no result: CHOP inh) | XBP1 UPR conf inactive
CC(C)c1ccc(NC(=O)C2CC(=O)Nc3nc4ccccc4n32)cc1 (centres undefined)	none
COCCNc1cc(C)nc2cc(-c3ccc(C)cc3)nn12	none
COc1ccc(N(CC(=O)Nc2ccc(C)cc2)S(=O)(=O)c2c(C)noc2C)cc1	none (no result: CHOP inh)
Cc1ccccc1C(=O)NCCCNC(=O)c1ccco1	none (no result: CHOP inh)
O=c1[nH]c(=O)n(Cc2ccco2)c2c1C(C(F)(F)F)(C(F)(F)F)N=C(CCC1CCCCC1)N2	UPR XBP1 act 43 | XBP1 UPR conf inactive
COc1cc(C(=O)N/N=C/c2ccsc2C)cc(OC)c1OC	UPR XBP1 act 30 | XBP1 UPR conf inactive
Cc1cccc(OCCCC(=O)NCC(=O)Nc2cccc(C)c2C)c1	none
Cc1cc(C)c(OCC(=O)OCC(=O)NCCC2=CCCCC2)c(C)c1	none (no result: CHOP inh)
O=C(CSCc1ccc(Cl)cc1)Nc1ccc(-c2nnc(-c3ccccc3)o2)cc1	UPR XBP1 act 107 | XBP1 UPR conf 72
CC(c1nc2ccccc2c(=O)[nH]1)N1CCCN(S(=O)(=O)c2ccc(F)cc2)CC1 (centres undefined)	none (no result: CHOP inh)
COc1ccc(/C=N/NC(=O)c2cccc([N+](=O)[O-])c2)c2ccccc12	UPR XBP1 act 77 (no result: CHOP inh) | XBP1 UPR conf 34
COCCNC(=O)C1CC(c2cccc(F)c2)=NO1 (centres undefined)	UPR XBP1 act 31 | XBP1 UPR conf inactive
COC(=O)c1nn(-c2ccccc2)nc1-c1nn(-c2ccccc2)nc1C(=O)OC	UPR XBP1 act 39 | XBP1 UPR conf inactive
CCOC(=O)[C@@H]1[C@H]2COc3ccc(Br)cc3[C@H]2N2C(=O)N(c3ccc(Cl)cc3)C(=O)[C@]12C	none (no result: CHOP inh)
COc1ccc(C(=O)N2CCCC(CCC(=O)NCc3ccccc3F)C2)c(OC)n1 (centres undefined)	none (no result: CHOP inh)
Cc1nnc(N2CCCC(C(=O)Nc3cc(F)ccc3F)C2)c2nn(-c3ccccc3)c(C)c12 (centres undefined)	UPR XBP1 act 41 (no result: CHOP inh) | XBP1 UPR conf inactive
COc1ccc(S(=O)(=O)N2c3cc(Cl)ccc3Oc3nc4ccccc4nc32)cc1	UPR XBP1 act 39 (no result: CHOP inh) | XBP1 UPR conf 31
COc1ccccc1NC(=O)c1cc2c(CO)cnc(C)c2oc1=Nc1ccccc1	UPR XBP1 act 501 (no result: CHOP inh) | XBP1 UPR conf 168
CCCCN(CC)S(=O)(=O)c1ccc(C(=O)N(CCCN(C)C)c2nc3cc(C)cc(C)c3s2)cc1	UPR XBP1 act 45, CHOP inh 87 | XBP1 UPR conf 36
CSCC[C@H](NC(=O)OC(C)(C)C)C(=O)N/N=C/c1ccc2nccnc2c1	none
O=C(COC(=O)C1C2CC3OC(=O)C1C3C2)Nc1ccc(Cl)cc1 (centres undefined)	none (no result: CHOP inh)
N#Cc1cc2c(nc1SCC(=O)Nc1sc3c(c1C#N)CCC3)CCCC2	UPR XBP1 act 51 | XBP1 UPR conf 30
CC(Sc1nnc(-c2ccccc2F)n1C1CC1)C(=O)NC(N)=O (centres undefined)	none (no result: CHOP inh)
O=Cc1cc2ccccc2nc1SCc1ccc(Cl)cc1	UPR XBP1 act 43 | XBP1 UPR conf 43
O=C(C[C@@H]1C/C=C\CC[C@H](Cc2ccc(F)cc2)C(=O)OC[C@@H]2CCCN2C1=O)NCCO	none (no result: CHOP inh)
Cc1ccc(NC(=O)c2cc(S(=O)(=O)N(C)C)ccc2N2CCCC2)cc1S(=O)(=O)N(C)C	UPR XBP1 act 53 (no result: CHOP inh) | XBP1 UPR conf 67
COc1ccc(C(=O)NC(=S)NNC(=O)[C@H]2C[C@@H]2c2ccccc2)cc1OC	UPR XBP1 act 65 | XBP1 UPR conf inactive
Cn1c(SCc2cccnc2)nc2c(c1=O)SCC2	none
CCCn1c(Nc2nc3ccccc3n2C)nc2ccccc21	UPR XBP1 act 55 | XBP1 UPR conf 57
Cc1nn(-c2ccc(Cl)cc2)c(=O)c2c(C)noc12	none
C=CCn1c(SCC(=O)N(C)C2CCS(=O)(=O)C2)nnc1-c1ccccc1 (centres undefined)	none (no result: CHOP inh)
Cc1ccc(NS(=O)(=O)c2cc([N+](=O)[O-])ccc2N/N=C/c2sc(N3CCOCC3)nc2-c2ccccc2)c(C)c1	UPR XBP1 act 36 | XBP1 UPR conf 31
O=C(c1ccc(Cn2cc(Br)cn2)cc1)N1N=C(C(F)F)CC1(O)C(F)F (centres undefined)	none
CCOc1ccc(N(CC(=O)N2CCN(Cc3ccccc3)CC2)S(C)(=O)=O)cc1	none (no result: CHOP inh)
O=C(Nc1cccc(S(=O)(=O)NC2=NCCC2)c1)c1cc(Cl)ccc1[N+](=O)[O-]	none (no result: CHOP inh)
O=C1Nc2ccccc2/C1=C/c1ccc([N+](=O)[O-])cc1	UPR XBP1 act 75 (no result: CHOP inh) | XBP1 UPR conf 76
Cn1nc(C(F)(F)F)c(/C=N/OC(=O)c2ccccc2)c1SCc1ccc(Cl)cc1	UPR XBP1 act 48 | XBP1 UPR conf 90
O=C(Cn1ncc(Cl)c(Cl)c1=O)NC1CCCCC1	none (no result: CHOP inh)
Cc1[nH]c2ccccc2c1C(O)CN1CCC2(CC1)OCCO2 (centres undefined)	none
Cc1cccc(NC(=O)c2cc3c(=O)n4ccccc4nc3n(CC(C)C)c2=N)c1	UPR XBP1 act 99 | XBP1 UPR conf inactive
O=C(COc1ccc2ccc(=O)oc2c1)Nc1c(Cl)cccc1C(F)(F)F	UPR XBP1 act 31 (no result: CHOP inh) | XBP1 UPR conf inactive
Cn1nc(C(F)(F)F)c(/C=N/OC(=O)c2ccccc2Cl)c1SCc1ccccc1Cl	UPR XBP1 act 89 | XBP1 UPR conf 98
O=C(Nc1nc(-c2cc(F)ccc2F)cs1)c1ccccn1	none
COc1ccc(C(=O)N/N=C/c2ccccc2OC(=O)c2ccccc2)cc1	UPR XBP1 act 51 (no result: CHOP inh) | XBP1 UPR conf inactive
CCc1ccc(/C=C2/SC(=S)N(CCC(=O)NCCCN3CCOCC3)C2=O)cc1	none (no result: CHOP inh)
